Experimental data from ChEMBL document CHEMBL1124678, “New anticancer agents: alterations of the carbamate group of ethyl (5-amino-1,2-dihydro-3-phenylpyrido[3,4-b]pyrazin-7-yl)car bamates” (J Med Chem, 1989).

Columns and labels:
P388 [1] = assay: Increase in the life span of mice implanted with lymphocytic leukemia P388 at the highest nontoxic dose of 0.5 mg/Kg given to the compound intraperitoneally; assay type: functional; settings: Mus musculus, P388, ip
L1210 [2] = assay: Mitotic index (fraction of cells in mitosis divided by total cells ) for cultured lymphoid leukemia L1210 cells; assay type: functional, Mus musculus
How it was run: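 Cultured L1210 lymphoid leukemia cells exposed to agent for 12 h; mitotic index scored as fraction of cells in mitosis over total cells. Value is the nanomolar concentration giving a mitotic index of 0.5 (MI0.5).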

L1210 [3] = assay: The compound was tested in vitro for growth of inhibitory activity against lymphoid leukemia L1210 cells; assay type: functional, cell-based, Mus musculus
How it was run: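 Cultured L1210 lymphoid leukemia cells exposed to agent for 48 h; proliferation measured against untreated control growth. IC50 is the nanomolar concentration holding growth to 50% of control; some values averaged from two determinations.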

P388 [4] = assay: Increase in the life span of mice implanted with lymphocytic leukemia P388 at the highest nontoxic dose of 12 mg/Kg given to the compound intraperitoneally; assay type: functional; settings: Mus musculus, P388, ip
P388 [5] = assay: Increase in the life span of mice implanted with lymphocytic leukemia P388 at the highest nontoxic dose of 1 mg/Kg given to the compound intraperitoneally; assay type: functional; settings: Mus musculus, P388, ip
P388 [6] = assay: Increase in the life span of mice implanted with lymphocytic leukemia P388 at the highest nontoxic dose of 2 mg/Kg given to the compound intraperitoneally; assay type: functional; settings: Mus musculus, P388, ip
P388 [7] = assay: Increase in the life span of mice implanted with lymphocytic leukemia P388 at the highest nontoxic dose of 25 mg/Kg given to the compound intraperitoneally; assay type: functional; settings: Mus musculus, P388, ip
P388 [8] = assay: Increase in the life span of mice implanted with lymphocytic leukemia P388 at the highest nontoxic dose of 50 mg/Kg given to the compound intraperitoneally; assay type: functional; settings: Mus musculus, P388, ip
P388 [9] = assay: Increase in the life span of mice implanted with lymphocytic leukemia P388 at the highest nontoxic dose of 200 mg/Kg given to the compound intraperitoneally; assay type: functional; settings: Mus musculus, P388, ip
P388 [10] = assay: Increase in the life span of mice implanted with lymphocytic leukemia P388 at the highest nontoxic dose of 200 mg/Kg given to the compound intraperitoneally on day 1; assay type: functional; settings: Mus musculus, P388, ip, 24 h
P388 [11] = assay: Increase in the life span of mice implanted with lymphocytic leukemia P388 at the highest nontoxic dose of 1.5 mg/kg given to the compound intraperitoneally; assay type: functional; settings: Mus musculus, P388, ip, route intraperitoneal

Row | Structure (SMILES) | MI0.5 (L1210 [2]) | IC50 (L1210 [3]; Mus musculus, L1210) | further results
1 | CCOC(=O)Nc1cc2c(c(N)n1)N=C(c1ccccc1)C(C)N2.O=S(=O)(O)CCO (stereo not given) | 0.74 nM |  | ILS at 0.5 mg/kg (P388 [1]): 46%; IC50 (L1210 [3]; l1210): 0.54 nM
2 | CCC(C)OC(=O)Nc1cc2c(c(N)n1)N=C(c1ccccc1)C(C)N2 (stereo not given) |  | 1.2 nM | ILS at 12 mg/kg (P388 [4]): 60%
3 | CCOC(=O)Nc1cc2c(c(N)n1)N=C(c1ccccc1)C(C)N2.Cl (stereo not given) | 1.5 nM | 0.51 nM | ILS at 1 mg/kg (P388 [5]): 75%
4 | CCOC(=O)Nc1cc2c(c(N)n1)N=C(c1ccccc1)CN2 | 2.8 nM |  | ILS at 2 mg/kg (P388 [6]): 51%
5 | CC1Nc2cc(NC(=O)OCc3ccccc3)nc(N)c2N=C1c1ccccc1 (stereo not given) |  | 63 nM | 
6 | CCOC(=O)Nc1cc2c(c(NC(C)=O)n1)N=C(c1ccccc1)CN2 | 23 nM | 8.6 nM | ILS at 25 mg/kg (P388 [7]): 49%
7 | Nc1nccc2c1N=C(c1ccccc1)CN2 | >10000 nM | 2800 nM | ILS at 50 mg/kg (P388 [8]): 0%
8 | CC1Nc2cc(N)nc(N)c2N=C1c1ccccc1 (stereo not given) | 850 nM | 500 nM | 
9 | CC(=O)Nc1cc2c(c(NC(C)=O)n1)N=C(c1ccccc1)C(C)N2C(C)=O (stereo not given) |  | > 100 nM | 
10 | CCOC(=O)Nc1nc(NC(=O)OCC)c2c(c1N)NC(C)C(c1ccccc1)=N2 (stereo not given) |  | > 300 nM | ILS at 200 mg/kg (P388 [9]): 0%
11 | CNC(=O)Nc1cc2c(c(N)n1)N=C(c1ccccc1)C(C)N2 (stereo not given) |  | 20 nM | ILS at 12 mg/kg (P388 [4]): 0%
12 | COC(=O)Nc1cc2c(c(N)n1)N=C(c1ccccc1)C(C)N2 (stereo not given) | 0.8 nM | 0.54 nM | ILS at 1 mg/kg (P388 [5]): 88%
13 | Nc1nc(NC(=O)OC2CCCCC2)cc2c1N=C(c1ccccc1)CN2 | 260 nM | 230 nM | ILS at 200 mg/kg (P388 [10]): 0%
14 | COc1cc2c(c(OC)c1OC)-c1ccc(OC)c(=O)cc1[C@@H](NC(C)=O)CC2 [COLCHICINE] | 21 nM | 6.4 nM | 
15 | CC[C@]1(O)C[C@H]2CN(CCc3c([nH]c4ccccc34)[C@@](C(=O)OC)(c3cc4c(cc3OC)N(C=O)[C@H]3[C@@](O)(C(=O)OC)[C@H](OC(C)=O)[C@]5(CC)C=CCN6CC[C@]43[C@@H]65)C2)C1 [VINCRISTINE] | 11 nM | 3.4 nM | ILS at 1.5 mg/kg (P388 [11]): 122%
